The subject of data set [1] is L1210. In words: Antitumor activity against mouse L1210 cells allografted in BDF1 mouse assessed as increase of host life span at 100 mg/kg, po qd for 5 days. In kind it is functional. The method in brief:
(§1)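 L1210 cells (1×10^5) were implanted ip in BDF1 mice. Oral dosing began 24 h later and ran once daily for 5 days, with compound in 0.9% saline containing 0.1% HCO-60 as solution or suspension. Six to ten mice per group. Percent ILS was (T/C − 1) × 100 on mean survival time, with a 30-day observation period.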

In data set [2] the test system is L1210. In words: Antitumor activity against mouse L1210 cells allografted in BDF1 mouse assessed as increase of host life span at 6.25 mg/kg, ip qd for 5 days. In kind it is functional. The following applies: route intraperitoneal. The procedure, abridged: (§2)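 BDF1 mice were given 1×10^5 L1210 cells ip. Compound was dissolved or suspended in 0.9% NaCl with 0.1% HCO-60 and given ip daily for 5 days, starting 24 h after inoculation. Groups had 6–10 mice. ILS = (T/C − 1) × 100, from mean survival time of treated versus control mice, observed over 60 days.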

The nature of data set [3]: Toxicity in ip dosed ICR mouse up to 3 weeks. The format is organism-based. Conditions: in vivo. The method in brief:
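Maximum tolerated dose was set from a single ip injection into three female ICR mice weighing 20–21 g, followed by 3 weeks of observation.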

The subject of data set [4] is L1210. Briefly: Antitumor activity against mouse L1210 cells allografted in BDF1 mouse assessed as increase of host life span at 200 mg/kg, po qd for 5 days. In kind it is functional. The method in brief: as §1
The subject of data set [5] is L1210. In words: Antitumor activity against mouse L1210 cells allografted in BDF1 mouse assessed as increase of host life span at 25 mg/kg, ip qd for 5 days. Conditions: route intraperitoneal. The format is functional. The method in brief:
as §2

For data set [6], the system named is L1210. In words: Antitumor activity against mouse L1210 cells allografted in BDF1 mouse assessed as increase of host life span at 100 mg/kg, ip qd for 5 days. The format is functional. The following applies: route intraperitoneal. The method in brief:
as §2

For `CC(C)(C)c1ccc(C(=O)OC[C@H]2O[C@@H]3[C@H](Oc4nc(=N)ccn43)[C@@H]2OC(=O)c2ccc(C(C)(C)C)cc2)cc1.Cl`, the Activity in the data set on L1210 [1] is reported as 22.7%; in the data set with L1210 [2] it was 26.7%; in the data set on L1210 [4], 26.7%; in the data set with L1210 [5], 84%; with L1210 [6] it was 116.7%. In data set [3], this compound registered an MTD at 504 h of 300 mg/kg.

For the compound `CCCCC(=O)O[C@H]1[C@H]2Oc3nc(=N)ccn3[C@@H]2O[C@@H]1COP(=O)(O)O`, the Activity in the data set on L1210 [1] came to 22.7%; with L1210 [2], 15.8%; in the data set with L1210 [4], 45.6%; in the data set with L1210 [5], 37%; in the data set with L1210 [6], 64.6%. In data set [3], this compound displayed an MTD at 504 h of 750 mg/kg.

For `CCCCSCCCCCCCCCCC(=O)OC[C@H]1O[C@@H]2[C@H](Oc3nc(=N)ccn32)[C@@H]1OC(=O)CCCCCCCCCCSCCCC.Cl`, the Activity is on record as 4% with L1210 [1]; 26.7% with L1210 [2]; 13.3% in the data set on L1210 [4]; 164% in the data set with L1210 [5]; >624.3% in the data set on L1210 [6]. The MTD at 504 h in data set [3] is 500 mg/kg.

Regarding `CCCCCCCCCCCCCCCC(=O)OC[C@H]1O[C@@H]2[C@H](Oc3nc(=N)ccn32)[C@@H]1OC(=O)CCCCCCCCCCCCCCC.Cl`, the Activity was 0% in the data set with L1210 [1]; 59% in the data set on L1210 [2]; 22.5% with L1210 [4]; 151.3% in the data set with L1210 [5]; >528.2% in the data set with L1210 [6]. This compound also had an MTD at 504 h in data set [3] of 750 mg/kg.

As to `CCCC(=O)OCCCCCCCCCCC(=O)OC[C@H]1O[C@@H]2[C@H](Oc3nc(=N)ccn32)[C@@H]1OC(=O)CCCCCCCCCCOC(=O)CCC.Cl`, the Activity with L1210 [1] is 13.3%; in the data set on L1210 [2], 5.1%; in the data set with L1210 [4], 33.3%; in the data set with L1210 [5], 66.7%; in the data set on L1210 [6] it was 86.7%. The MTD at 504 h in data set [3] was 300 mg/kg.

In the case of `CCCCCCCCCCCOC(=O)CCC(=O)OC[C@H]1O[C@@H]2[C@H](Oc3nc(=N)ccn32)[C@@H]1OC(=O)CCC(=O)OCCCCCCCCCCC.Cl`, the Activity is listed as 10.8% in the data set with L1210 [1], 15.4% in the data set with L1210 [2], 43.6% in the data set on L1210 [5] and 94.6% with L1210 [6]. The compound further came in with an MTD at 504 h in data set [3] of 750 mg/kg.

The values are drawn from ChEMBL document CHEMBL3227981, “Studies on biologically active nucleosides and nucleotides. 5. Synthesis and antitumor activity of some 2,2'-anhydro-1-(3',5'-di-O-acyl-beta-D-arabinofuranosyl)cytosine salts and 2,2'-anhydro-1-(3'-O-acyl-beta-D-arabinofuranoxyl)cytosine 5'-phosphates” (J Med Chem, 1979).
